The text below walks through data of ChEMBL document CHEMBL4825764, “Flavonoid Monomers as Potent, Nontoxic, and Selective Modulators of the Breast Cancer Resistance Protein (ABCG2)” (J Med Chem, 2021).

In series [1] the target is T1, Broad substrate specificity ATP-binding cassette transporter ABCG2 (Homo sapiens, UniProt Q9UNQ0).
T1 sequence (Q9UNQ0 whole entry): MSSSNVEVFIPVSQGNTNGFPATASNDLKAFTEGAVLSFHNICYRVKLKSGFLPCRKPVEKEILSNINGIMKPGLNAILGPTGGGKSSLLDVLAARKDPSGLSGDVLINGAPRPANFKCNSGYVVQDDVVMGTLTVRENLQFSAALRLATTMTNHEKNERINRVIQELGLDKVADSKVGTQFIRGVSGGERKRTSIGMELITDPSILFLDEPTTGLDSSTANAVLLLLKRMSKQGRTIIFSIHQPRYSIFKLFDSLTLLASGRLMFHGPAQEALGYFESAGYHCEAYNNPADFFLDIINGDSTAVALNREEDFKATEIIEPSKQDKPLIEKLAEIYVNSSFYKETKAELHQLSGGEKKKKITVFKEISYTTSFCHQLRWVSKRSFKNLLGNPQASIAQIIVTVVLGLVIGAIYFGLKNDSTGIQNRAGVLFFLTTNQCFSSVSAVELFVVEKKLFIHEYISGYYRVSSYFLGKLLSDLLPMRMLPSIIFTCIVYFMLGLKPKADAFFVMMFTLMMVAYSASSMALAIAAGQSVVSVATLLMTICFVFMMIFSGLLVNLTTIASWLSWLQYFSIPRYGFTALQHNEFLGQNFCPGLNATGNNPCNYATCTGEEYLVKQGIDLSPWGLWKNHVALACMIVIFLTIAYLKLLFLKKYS
Nature of the series: Inhibition of BCRP (unknown origin) expressed in HEK293/R2 cells assessed as fold increase in mitoxantrone accumulation at 1 uM after 4 days by flow cytometry analysis. It counts as cell-based. Conditions: hek293/r2, 96 h, time 4 day. Put shortly: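 HEK293/R2 cells were treated 4 days at 37 °C with 1 μM modulator or 0.1% DMSO, washed, then given the mitoxantrone accumulation assay with flow cytometry read-out. Data are relative to DMSO, N = 5 independent experiments.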

The species named for series [2] is Homo sapiens. Nature of the series: Selectivity index, ratio of EC50 for inhibition of P-gp (unknown origin) expressed in LCC6MDR cells assessed as reversal of paclitaxel resistance to EC50 for inhibition of BCRP (unknown origin) transfected in HEK293/R2 cells assessed as reversal of topotecan resistance. It is filed as cell-based. The method, boiled down: (§1)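 Selectivity index is the EC50 against the other transporter's line divided by the EC50 in the BCRP line. All values come from 5-day MTS reversal assays. These use topotecan in HEK293/R2 (0–2000 nM) or MCF7-MX100 (0–100 μM), doxorubicin in 2008/MRP1, and paclitaxel in LCC6MDR, each with modulator at 0–1000 nM.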

For series [3], the species on record is Homo sapiens. Nature of the series: Selectivity index, ratio of EC50 for inhibition of P-gp (unknown origin) expressed in LCC6MDR cells assessed as reversal of paclitaxel resistance to EC50 for Inhibition of BCRP (unknown origin) expressed in MCF7/MX100 cells assessed as reversal of topotecan resistance. It counts as cell-based. The method, boiled down:
as §1

For series [4], the species on record is Homo sapiens. In words: Selectivity index, ratio of EC50 for inhibition of MRP1 (unknown origin) expressed in 2008/MRP1 cells assessed as reversal of doxorubicin resistance to EC50 for inhibition of BCRP (unknown origin) transfected in HEK293/R2 cells assessed as reversal of topotecan resistance. It is filed as cell-based. Put shortly: as §1
Series [5] concerns 2008. In words: Selectivity index, ratio of EC50 for inhibition of MRP1 (unknown origin) expressed in 2008/MRP1 cells assessed as reversal of doxorubicin resistance to Inhibition of BCRP (unknown origin) expressed in MCF7/MX100 cells assessed as reversal of topotecan resistance. It counts as cell-based. Conditions: Homo sapiens. The method, boiled down:
as §1

The species named for series [6] is Homo sapiens. In words: Selectivity index, ratio of EC50 for inhibition of P-gp (unknown origin) expressed in LCC6MDR cells assessed as reversal of mitoxantrone resistance to EC50 for inhibition of BCRP (unknown origin) expressed in HEK293/R2 cells assessed as reversal of mitoxantrone resistance. It counts as cell-based. The method, boiled down:
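Selectivity index is the EC50 in 2008/MRP1 or LCC6MDR divided by the EC50 in HEK293/R2. All three lines were measured by 5-day mitoxantrone co-incubation with modulator, with MTS/PMS read-out at 490 nm.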

The target in series [7] is T1, Broad substrate specificity ATP-binding cassette transporter ABCG2. Nature of the series: Inhibition of BCRP (unknown origin) expressed in human HEK293/R2 cells assessed as increase in intracellular topotecan accumulation by measuring fold change at 1 uM after 2 hrs in presence of topotecan by flow cytometry analysis relative to control. It is filed as cell-based. Particulars: hek293/r2, 2 h. Put shortly:
(§2)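 5 × 10^5 HEK293/pcDNA3.1 or HEK293/R2 cells in 1 mL were incubated 2 hr at 37 °C with 50 μM topotecan or 5 μM mitoxantrone plus 1 or 2 μM modulator, with DMSO as the vehicle control. Cells were washed in cold PBS and resuspended in FACS buffer. Flow cytometry read FL1 (topotecan) or FL4 (mitoxantrone) over 50,000 events, normalized to wild-type cells.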

For series [8] the target is unchanged. In words: Inhibition of BCRP (unknown origin) expressed in human HEK293/R2 cells assessed as increase in intracellular mitoxantrone accumulation by measuring fold change at 1 uM after 2 hrs in presence of mitoxantrone by flow cytometry analysis relative to control. It counts as cell-based. Conditions: hek293/r2, 2 h. The method, boiled down:
as §2

For series [9] the target is unchanged. In words: Inhibition of BCRP (unknown origin) expressed in human HEK293/R2 cells assessed as increase in intracellular mitoxantrone accumulation by measuring fold change at 2 uM after 2 hrs in presence of mitoxantrone by flow cytometry analysis relative to control. It is filed as cell-based. Particulars: hek293/r2, 2 h. The method, boiled down: as §2
The target is the same in series [10]. Nature of the series: Inhibition of BCRP (unknown origin) expressed in wild type HEK293/pcDNA3.1 cells assessed as increase in intracellular topotecan accumulation at 1 to 2 uM after 2 hrs in presence of topotecan by flow cytometry analysis relative to control. It counts as cell-based. Particulars: hek293, 2 h, dose 1-2 µM. Put shortly:
as §2

For series [11] the target is unchanged. In words: Inhibition of BCRP (unknown origin) expressed in wild type HEK293/pcDNA3.1 cells assessed as increase in intracellular mitoxantrone accumulation at 1 to 2 uM after 2 hrs in presence of mitoxantrone by flow cytometry analysis relative to control. It is filed as cell-based. Conditions: hek293, 2 h, dose 1-2 µM. The method, boiled down: as §2
The subject of series [12] is HEK293. Nature of the series: Effect on BCRP protein expression in human HEK293/R2 cells at 1 to 3 uM after 24 hrs by flow cytometric analysis. It is filed as functional, cell-based. Conditions: dose 1-3 µM. Put shortly: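 HEK293/R2 and HEK293/pcDNA3.1 cells were exposed to 0, 1 or 3 μM compound for 24 hr, with 0.1–0.3% DMSO as solvent control. Cells were trypsinized and stained with FITC anti-human BCRP for 45 min at 4 °C, with an IgG2b-FITC isotype control. Surface signal was read by flow cytometry on FL1 over 50,000 events.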

For series [13], the target named is T2, BCRP (ABCG2) (Homo sapiens, UniProt Q9UNQ0).
T2 sequence (Q9UNQ0 whole entry): T1 sequence (Q9UNQ0 whole entry)
In words: Inhibition of BCRP (unknown origin) expressed in HEK293/R2 cells assessed as conformational change by measuring increase in 5D3 shift at 1 uM preincubated for 15 mins followed by FITC mouse antihuman BCRP antibody addition measured after 30 mins by flow cytometry analysis. It counts as cell-based. Particulars: HEK293/R2 cells expressing BCRP, time 45 min. The method, boiled down: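 5 × 10^5 HEK293/R2 cells in FACS buffer were shaken 15 min at 37 °C with 1 μM compound. FITC 5D3 anti-BCRP was then added for 30 min at 37 °C and fluorescence read by flow cytometry on FL1. Compound-only background was subtracted and the untreated DMSO shift removed. Result is % of the 1 μM Ko143-induced shift.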

Molecules are shown by their SMILES. Activity calls are given as the source filed them. No cut-off for these calls is given here.

Take `COC(=O)c1cccc(COc2c(-c3ccc(OCCCCc4cn(Cc5ccccc5)nn4)cc3)oc3ccccc3c2=O)c1`: the “fold change (FC)” value is on record as 3.8 in series [1], 8.1 in series [7], 5.9 in series [8] and 5.7 in series [9]. The Ratio EC50 in [2] came to 96; in series [3], 112; in [4] it was 143; in series [5], 167; in series [6], 52. Also, the “inhibition (INH)” value in series [10] and in series [11] was “Not Active” in each case. The result in [12] was inactive. In series [13], the inhibition at 0.5 h, 1 µM was determined as 100%.
